Measurements pooled from the literature.
Each line is one published result; the experiments were not run side by side. ≈ marks a conversion by molar mass, not a printed value.

| SMILES | target or system | test | system | conditions | measurement | result |
| --- | --- | --- | --- | --- | --- | --- |
| S=P1(C2CCCCC2)CCCCC1 | HaCaT | cell growth or viability, MTT | – | 72 h | IC50 | > 100 µM |
| O=C/C=C/c1ccccc1 | Bacillus subtilis | microbial growth, well diffusion | MTCC121 | 1000 µg/mL, 18 h | inhibition zone | 8 mm |
| CC[C@H](C)C[C@H](C)CCCCCCCCC(=O)N[C@H]1C[C@@H](O)[C@@H](NCCN)NC(=O)[C@@H]2[C@@H](O)CCN2C(=O)[C@H]([C@H](O)CCN)NC(=O)[C@H]([C@H](O)[C@@H](O)c2ccc(O)cc2)NC(=O)[C@@H]2C[C@@H](O)CN2C(=O)[C@H]([C@@H](C)O)NC1=O | Nakaseomyces glabratus | microbial killing, broth dilution | ATCC15126 | 48 h | MFC | 0.5 µg/mL (≈ 0.457 µM) |
| C#Cc1ccc(C=NNC(=O)c2ccc(COCC)cc2)c(O)c1 | Cryptococcus neoformans | microbial growth, broth dilution | – | pH 7.4 | MIC80 | 0.015 µg/mL (≈ 0.0465 µM) |
| COc1cnc(OC)n2nc(NS(=O)(=O)c3c(OCC(F)F)cccc3C(F)(F)F)nc12 | HaCaT | cell growth or viability, CCK-8 | – | 50 µM, 72 h | inhibition | 0.69% |
| C#Cc1ccc(C=NNC(=O)c2ccc(Br)c(O)c2)c(O)c1 | Cryptococcus neoformans | microbial growth, broth dilution | – | pH 7.4 | MIC80 | 1 µg/mL (≈ 2.78 µM) |
| N.N.[Cl][Pt][Cl] | Daudi | cell growth or viability, ATP luminescence | – | 72 h | IC50 | 0.86 µM |
| C#Cc1cccc(O)c1C=NNC(=O)c1ccc(COC)cc1 | Cryptococcus neoformans | microbial growth, broth dilution | – | pH 7.4 | MIC80 | 0.06 µg/mL (≈ 0.195 µM) |
| O=C1CCP(=[Se])(c2ccccc2)CC1 | HaCaT | cell growth or viability, MTT | – | 72 h | IC50 | > 100 µM |
| CC(=O)O[C@H]1C(=O)[C@@]2(C)[C@H]([C@H](OC(=O)c3ccccc3)[C@]3(O)C[C@H](OC(=O)[C@H](O)[C@@H](NC(=O)c4ccccc4)c4ccccc4)C(C)=C1C3(C)C)[C@]1(OC(C)=O)CO[C@@H]1C[C@@H]2O | HaCaT | cell growth or viability, CCK-8 | – | 12.5 µM, 72 h | inhibition | > 90% |
| S=P1(c2ccccc2)CCCCC1 | HaCaT | cell growth or viability, MTT | – | 72 h | IC50 | > 100 µM |
| C#Cc1ccc(C=NNC(=O)c2ccc(COCCC)cc2)c(O)c1 | Cryptococcus neoformans | microbial growth, broth dilution | – | pH 7.4 | MIC80 | 0.015 µg/mL (≈ 0.0446 µM) |
